# Test results: ChEMBL document CHEMBL2331355, “Synthesis, structure activity relationship and mode of action of 3-substitutedphenyl-1-(2,2,8,8-tetramethyl-3,4,9,10-tetrahydro-2H,8H-pyrano[2,3-f]chromen-6-yl)-propenones as novel anticancer agents in human leukaemia HL-60 cells” (Eur J Med Chem, 2013)
# Activity calls are given as the source filed them. The rule behind the calls is not given here.
# Assays:
# HL-60 [1] = experiment: Cell cycle arrest in human HL60 cells assessed as G2/M phase cells at 10 uM after 24 hrs by PI staining-based flow cytometric analysis (reference value: 3%); assay type: functional
# HL-60 [2] = experiment: Cell cycle arrest in human HL60 cells assessed as decrease in S phase cells after 24 hrs by PI staining-based flow cytometric analysis; assay type: functional
# HL-60 [3] = experiment: Induction of apoptosis in human HL60 cells at 15 uM after 24 hrs by PI-staining based flow cytometric analysis (reference value: 0.7 %); assay type: functional
# HL-60 [4] = experiment: Induction of apoptosis in human HL60 cells at 10 uM after 24 hrs by PI-staining based flow cytometric analysis (reference value: 0.7 %); assay type: functional
# HL-60 [5] = experiment: Cell cycle arrest in human HL60 cells assessed as S phase cells at 5 uM after 24 hrs by PI staining-based flow cytometric analysis (reference value: 49%); assay type: functional
# HL-60 [6] = experiment: Cell cycle arrest in human HL60 cells assessed as G2/M phase cells at 5 uM after 24 hrs by PI staining-based flow cytometric analysis (reference value: 3%); assay type: functional
# HL-60 [7] = experiment: Cell cycle arrest in human HL60 cells assessed as S phase cells at 10 uM after 24 hrs by PI staining-based flow cytometric analysis (reference value: 49%); assay type: functional
# MCF7 [8] = experiment: Growth inhibition of human MCF7 cells at 50 uM after 48 hrs by MTT assay; assay type: functional; settings: MCF7, 48 h, read-out: GI
# Method in brief: (§1)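 Single-concentration MTT screen at 50 µM over 48 h in 96-well plates. Compounds giving >50% inhibition were rescreened at 30 µM. OD read at 570 nm, reference 620 nm. Result expressed as % growth inhibition versus untreated control. Mitomycin C, adriamycin or 5-fluorouracil used as positive controls. Mean ± SD of three independent experiments.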
# HL-60 [9] = experiment: Cytotoxicity against human HL60 cells after 48 hrs by MTT assay; assay type: functional, cell-based; settings: HL-60, 48 h
# Method in brief: (§2)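 MTT assay in 96-well plates, 48 h exposure across 1–100 µM. OD read at 570 nm against a 620 nm reference. Untreated control OD taken as 100% viability. IC50 derived from the concentration–response curves. Mean ± SD, n = 8 wells, from three independent experiments.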
# HL-60 [10] = experiment: Cell cycle arrest in human HL60 cells assessed as G2/M phase cells at 20 uM after 24 hrs by PI staining-based flow cytometric analysis (reference value: 3%); assay type: functional
# MIA PaCa-2 [11] = experiment: Growth inhibition of human MIAPaCa2 cells at 30 uM after 48 hrs by MTT assay; assay type: functional, cell-based; method in brief: as §1
# HL-60 [12] = experiment: Cell cycle arrest in human HL60 cells assessed as S phase cells at 15 uM after 24 hrs by PI staining-based flow cytometric analysis (reference value: 49%); assay type: functional
# MIA PaCa-2 [13] = experiment: Cytotoxicity against human MIAPaCa2 cells after 48 hrs by MTT assay; assay type: functional, cell-based; settings: MIA PaCa-2, 48 h; method in brief: as §2
# HL-60 [14] = experiment: Induction of apoptosis in human HL60 cells assessed as DNA fragmentation at 20 uM after 24 hrs by SDS-PAGE analysis; assay type: functional, cell-based; settings: in the assay text read “agarose gel electrophoresis” for “SDS-PAGE analysis”
# Method in brief: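 HL-60 cells (2 × 10⁶/3 ml/well) treated at 20 µM for 24 h. Lysed, then digested with RNase (400 µg/ml, 37 °C, 90 min) and proteinase K (200 µg/ml, 50 °C, 1 h). DNA extracted with phenol/chloroform/isoamyl alcohol and alcohol-precipitated. Run on 1.8% agarose gel at 70 V for 1 h, stained with ethidium bromide, and scored for laddering.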
# HL-60 [15] = experiment: Induction of apoptosis in human HL60 cells at 20 uM after 24 hrs by PI-staining based flow cytometric analysis (reference value: 0.7 %); assay type: functional
# HL-60 [16] = experiment: Cell cycle arrest in human HL60 cells assessed as S phase cells at 20 uM after 24 hrs by PI staining-based flow cytometric analysis (reference value: 49%); assay type: functional
# PC-3 [17] = experiment: Growth inhibition of human PC3 cells at 30 uM after 48 hrs by MTT assay; assay type: functional, cell-based; method in brief: as §1
# HL-60 [18] = experiment: Growth inhibition of human HL60 cells at 30 uM after 48 hrs by MTT assay; assay type: functional, cell-based; method in brief: as §1
# HL-60 [19] = experiment: Induction of apoptosis in human HL60 cells assessed as accumulation of sub-G0/G1 phase cells after 24 hrs by PI-staining based flow cytometric analysis; assay type: functional, cell-based
# HL-60 [20] = experiment: Growth inhibition of human HL60 cells at 50 uM after 48 hrs by MTT assay; assay type: functional; settings: HL-60, 48 h, read-out: GI; method in brief: as §1
# HL-60 [21] = experiment: Cytotoxicity against human HL60 cells after 24 hrs by MTT assay; assay type: functional, cell-based; settings: HL-60, 24 h
# Method in brief: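 HL-60 cells exposed 24 h to a range of concentrations, then MTT reduction measured. Untreated control OD taken as 100% viability; IC50 derived from the curve. Mean ± SD, n = 8 wells, three independent experiments.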
# MCF7 [22] = experiment: Growth inhibition of human MCF7 cells at 30 uM after 48 hrs by MTT assay; assay type: functional, cell-based; method in brief: as §1
# MIA PaCa-2 [23] = experiment: Growth inhibition of human MIAPaCa2 cells at 50 uM after 48 hrs by MTT assay; assay type: functional; settings: MIA PaCa-2, 48 h, read-out: GI; method in brief: as §1
# ASPC1 [24] = experiment: Growth inhibition of human AsPC1 cells at 30 uM after 48 hrs by MTT assay; assay type: functional, cell-based; method in brief: as §1
# HL-60 [25] = experiment: Cell cycle arrest in human HL60 cells assessed as decrease in G2/M phase cells after 24 hrs by PI staining-based flow cytometric analysis; assay type: functional
# HL-60 [26] = experiment: Induction of mitochondrial membrane potential loss in human HL60 cells at 20 uM after 24 hrs by rhodamine-123 staining method (reference value: 7%); assay type: functional
# Method in brief: (§3)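 HL-60 cells (1 × 10⁶/2 ml/well) treated 24 h at 15 or 20 µM, then incubated with rhodamine-123 (200 nM) for 40 min. Loss of dye uptake measured by flow cytometry. Camptothecin (4 µM, 6 h) as positive control. Representative of three experiments.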
# HL-60 [27] = experiment: Cell cycle arrest in human HL60 cells assessed as accumulation of G0/G1 phase cells at 20 uM after 24 hrs by PI staining-based flow cytometric analysis (reference value: 48%); assay type: functional
# MDA-MB-435 [28] = experiment: Growth inhibition of human MDA-MB-435 cells at 30 uM after 48 hrs by MTT assay; assay type: functional, cell-based; method in brief: as §1
# PC-3 [29] = experiment: Cytotoxicity against human PC3 cells after 48 hrs by MTT assay; assay type: functional, cell-based; settings: PC-3, 48 h; method in brief: as §2
# MDA-MB-435 [30] = experiment: Growth inhibition of human MDA-MB-435 cells at 50 uM after 48 hrs by MTT assay; assay type: functional; settings: MDA-MB-435, 48 h, read-out: GI; method in brief: as §1
# ASPC1 [31] = experiment: Growth inhibition of human AsPC1 cells at 50 uM after 48 hrs by MTT assay; assay type: functional; settings: ASPC1, 48 h, read-out: GI; method in brief: as §1
# HL-60 [32] = experiment: Cell cycle arrest in human HL60 cells assessed as accumulation of G0/G1 phase cells at 5 uM after 24 hrs by PI staining-based flow cytometric analysis (reference value: 48%); assay type: functional
# HL-60 [33] = experiment: Induction of mitochondrial membrane potential loss in human HL60 cells at 15 uM after 24 hrs by rhodamine-123 staining method (reference value: 7%); assay type: functional; method in brief: as §3
# HL-60 [34] = experiment: Cell cycle arrest in human HL60 cells assessed as G2/M phase cells at 15 uM after 24 hrs by PI staining-based flow cytometric analysis (reference value: 3%); assay type: functional
SMILES,Activity (HL-60 [1]) [%],Activity (HL-60 [2]),Activity (HL-60 [3]) [%],Activity (HL-60 [4]) [%],Activity (HL-60 [5]) [%],Activity (HL-60 [6]) [%],Activity (HL-60 [7]) [%],inhibition of growth at 50 µM (MCF7 [8]) [%],IC50 (HL-60 [9]) [µM],Activity (HL-60 [10]) [%],growth inhibition (GI) (MIA PaCa-2 [11]),Activity (HL-60 [12]) [%],IC50 (MIA PaCa-2 [13]) [µM],Activity (HL-60 [14]),Activity (HL-60 [15]) [%],Activity (HL-60 [16]) [%],growth inhibition (GI) (PC-3 [17]),growth inhibition (GI) (HL-60 [18]),Activity (HL-60 [19]),inhibition of growth at 50 µM (HL-60 [20]) [%],further results
CC1(C)CCc2cc(C(=O)/C=C/c3cccc([N+](=O)[O-])c3)c3c(c2O1)CCC(C)(C)O3,4,Dose-dependent effect,30,13,48,6,42,89,11,3,Active,25,18,Active,58,11,Active,Active,Dose-dependent effect,92,IC50 (HL-60 [21]): 25 µM; growth inhibition (GI) (MCF7 [22]): Active; inhibition of growth at 50 µM (MIA PaCa-2 [23]): 80%; growth inhibition (GI) (ASPC1 [24]): Active; Activity (HL-60 [25]): Dose-dependent effect; Activity (HL-60 [26]): 48%; Activity (HL-60 [27]): 86%; growth inhibition (GI) (MDA-MB-435 [28]): Active; IC50 (PC-3 [29]): 8 µM; inhibition of growth at 50 µM (MDA-MB-435 [30]): 88%; inhibition of growth at 50 µM (ASPC1 [31]): 48%; Activity (HL-60 [32]): 46%; Activity (HL-60 [33]): 44%; Activity (HL-60 [34]): 4%
CC1(C)CCc2cc(C(=O)/C=C/c3ccc([N+](=O)[O-])cc3)c3c(c2O1)CCC(C)(C)O3,4,Dose-dependent effect,14,14,47,9,44,52,15,4,Active,43,45,Active,32,37,Active,Active,Dose-dependent effect,91,IC50 (HL-60 [21]): 23 µM; growth inhibition (GI) (MCF7 [22]): Active; inhibition of growth at 50 µM (MIA PaCa-2 [23]): 74%; growth inhibition (GI) (ASPC1 [24]): Active; Activity (HL-60 [25]): Dose-dependent effect; Activity (HL-60 [26]): 56%; Activity (HL-60 [27]): 59%; growth inhibition (GI) (MDA-MB-435 [28]): Active; IC50 (PC-3 [29]): 26 µM; inhibition of growth at 50 µM (MDA-MB-435 [30]): 78%; inhibition of growth at 50 µM (ASPC1 [31]): 27%; Activity (HL-60 [32]): 44%; Activity (HL-60 [33]): 52%; Activity (HL-60 [34]): 4%
